The record followed here is ChEMBL document CHEMBL4732262, “Identification of two novel thiophene analogues as inducers of autophagy mediated cell death in breast cancer cells” (Bioorg Med Chem, 2021).

Test [1] relates to MCF7. The test can be described thus: Induction of autophagy in human MCF7 cells expressing GFP tagged LC3-2 assessed as increase in […] puncta formation at 2.5 uM after 24 hrs by confocal microscopic analysis. It is filed as functional, cell-based. In outline: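 MCF7 cells (~1 × 10^6) at 70% confluency on glass-bottom dishes were transiently transfected with GFP-LC3 (Lipofectamine 3000). 24 h later they received 2.5 µM compound or DMSO for another 24 h. Nuclei were stained with Hoechst 33342 and lysosomes with LysoTracker Red DND-99, then imaged by live-cell confocal microscopy. LC3 puncta were counted in at least 10 cells from 3 fields. Two independent experiments.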

Test [2] concerns MCF7. The test can be described thus: Induction of autophagy in human MCF7 cells assessed as increase in LC3-2 conversion level at 2.5 uM after 24 hrs in presence of chloroquine by Western blot analysis. It is filed as functional, cell-based. In a few lines: (§1)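 MCF7 cells given 2.5 µM alone or combined with 50 µM chloroquine for 24 h. Western blot for cleaved PARP, p62 and LC3, with GAPDH as loading control. LC3-II/I ratio by densitometry. At least two independent experiments.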
Background: Immunoblotting shows a protein as a band on a membrane.

In test [3] the test system is MCF7. In words: Induction of apoptosis in human MCF7 cells assessed as increase in cleaved-PARP protein expression at 2.5 uM after 24 hrs in presence of chloroquine by Western blot analysis. It is filed as functional, cell-based. In a few lines: as §1
In test [4] the test system is MCF7. The test can be described thus: Induction of autophagy in human MCF7 cells assessed as increase in p62 degradation at 2.5 uM after 24 hrs in presence of chloroquine by Western blot analysis. It counts as functional, cell-based. In outline: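 MCF7 cells were given 2.5 µM compound alone or combined with 50 µM chloroquine, with DMSO control, for 24 h. Lysates were immunoblotted for p62 and LC3, with GAPDH as loading control. Band intensities were quantified by infrared imaging. At least two independent experiments.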

For test [5], the system named is MCF7. In words: Induction of autophagy in human MCF7 cells assessed as increase in CHOP mRNA expression at 2.5 uM after 24 hrs by RT-PCR analysis. It is filed as functional, cell-based.
In test [6] the test system is MDA-MB-231. The test can be described thus: Cytotoxicity against human MDA-MB-231 cells assessed as reduction in cell viability at 25 to 100 uM after 24 hrs in presence of chloroquine by MTT assay. It counts as functional, cell-based. Conditions: dose 25-100 µM. In outline:
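~0.5 × 10^5 cells per well in six-well plates given 2.5 µM test agent together with chloroquine at 25, 50 or 100 µM, 24 h at 37 °C in humidified CO2. Viability read by MTT. Duplicate assays from two independent experiments, shown with SD.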
Background: Tetrazolium assays rely on reduction of a dye to a coloured formazan, in cell work by metabolically active cells.

Test [7] has as its system MCF7. The test can be described thus: Induction of apoptosis in human MCF7 cells assessed as late apoptotic cells at 2.5 uM after 24 hrs by annexin V-FITC/Propidium iodide staining based flow cytometric analysis (reference value: 0.2%). It counts as functional. For orientation: In flow cytometry, cells or beads pass a laser one at a time.
For test [8], the system named is MCF7. In words: Induction of apoptosis in human MCF7cells assessed as reduction in number of cells at 2.5 uM by phase contrast microscopic method. It is filed as functional, cell-based. The conditions noted are these: time 6-24 hrs, TDE = time-dependent effect. In outline:
(§2)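 ~5 × 10^4 cells in 6-well plates, either DMSO control or 2.5 µM. Morphology imaged at 0, 6, 12 and 24 h.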

For test [9], the system named is MCF7. The test can be described thus: Induction of apoptosis in human MCF7 cells assessed as increase in cell death at 2.5 uM after 24 hrs by EtBr/AO staining based fluorescence microscopic method relative to tanshinone-2A. It is filed as functional. In outline: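 MCF7 cells (~5 × 10^4 per well, on coverslips) were left untreated (DMSO control) or treated at 2.5 µM for 24 h. Cells were PBS-washed, stained with 1:1 EtBr/AO (0.4 mg/ml each), washed and mounted, then viewed by fluorescence microscopy (480 nm excitation, 515-530 nm barrier filter). 200 cells per sample were scored apoptotic, necrotic or viable; percentages were taken relative to live cells.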

Test [10] relates to MDA-MB-231. The test can be described thus: Induction of apoptosis in human MDA-MB-231 cells assessed as reduction in number of cells at 2.5 uM by phase contrast microscopic method. It is filed as functional, cell-based. Conditions: time 6-24 hrs, TDE = time-dependent effect. In a few lines:
as §2

The test system of test [11] is MCF7. The test can be described thus: Induction of autophagy in human MCF7 cells expressing mCherry-tagged p62 assessed as reduction in p62 expression at 2.5 uM after 24 hrs by live-cell confocal microscopic analysis. It counts as functional, cell-based. In a few lines:
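MCF7 cells were co-transfected with GFP-LC3 and mCherry-p62 constructs. 24 h later they were exposed to 2.5 µM compound, 50 µM chloroquine or DMSO for a further 24 h. Nuclei were stained with Hoechst 33342 and cells imaged by live-cell confocal microscopy. Two independent experiments.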

Test [12] has as its system MCF7. In words: Induction of apoptosis in human MCF7 cells assessed as increase in cleaved-PARP protein expression after 24 hrs by Western blot analysis. It is filed as functional, cell-based. Conditions: dose 1.25-5 µM.
Test [13] deals with MCF7. The test can be described thus: Induction of autophagy in human MCF7 cells assessed as LC3-2 to LC3-1 protein ratio at 1.25 uM after 24 hrs by Western blot analysis (reference value: 0.22 to 0.8). It is filed as functional.
Test [14] has as its system MCF7. The test can be described thus: Induction of apoptosis in human MCF7 cells assessed as necrotic cells at 2.5 uM after 24 hrs by annexin V-FITC/Propidium iodide staining based flow cytometric analysis (reference value: 1.22%). It counts as functional.
For test [15], the system named is MCF7. The test can be described thus: Induction of autophagy in human MCF7 cells assessed as increase in GADD34 protein expression at 2.5 uM after 24 hrs by Western blot analysis. It counts as functional, cell-based. In a few lines:
(§3)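 MCF7 or MDA-MB-231 cells given 2.5 µM or DMSO for 24 h, then lysed in RIPA buffer. Immunoblots probed overnight at 4 °C, followed by infrared-labelled secondary antibody for 1 h at 37 °C. Bands imaged and quantified densitometrically, with GAPDH as loading control. Representative of two independent experiments.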

In test [16] the test system is MDA-MB-231. In words: Induction of apoptosis in human MDA-MB-231 cells at 2.5 uM after 24 hrs by annexin V-FITC/Propidium iodide staining based flow cytometric analysis relative to tanshinone-1. It counts as functional.
The subject of test [17] is MCF7. The test can be described thus: Induction of autophagy in human MCF7 cells assessed as increase in CHOP protein expression at 2.5 uM after 24 hrs by Western blot analysis. It counts as functional, cell-based. In a few lines:
as §3

Structures are written as SMILES. Activity calls are given as the source filed them. The calls are words filed in the database; no cut-off is given here.

Consider `O=C1C(=O)c2sccc2-c2ccccc21`, for which the outcome in the test on MCF7 [1], in the test with MCF7 [5], in the test on MCF7 [11], with MCF7 [15] and with MCF7 [17] was Active. For the same compound, the result with MCF7 [2], in the test on MCF7 [3], in the test on MCF7 [4] and in the test with MDA-MB-231 [6] was inactive. Further, the Activity with MCF7 [7] is 23.5%; with MCF7 [8], “Tde”; with MDA-MB-231 [10], “Tde”; in the test on MCF7 [12], “Dose-dependent effect”; with MCF7 [14], 22.2%. The “fold change (FC)” value is reported as 2 in the test with MCF7 [9] and “>=2” in the test on MDA-MB-231 [16]. For the same compound, the Ratio in the test with MCF7 [13] was found to be 0.53.

Regarding `O=C1C(=O)c2ccsc2-c2ccccc21`, the outcome in the test with MCF7 [1], in the test on MCF7 [5], with MCF7 [11], in the test with MCF7 [15] and in the test on MCF7 [17] was Active. Further, the result with MCF7 [2], in the test on MCF7 [3], with MCF7 [4] and with MDA-MB-231 [6] was inactive. In addition, the Activity in the test on MCF7 [7] is 19.1%; in the test on MCF7 [8], “Tde”; with MDA-MB-231 [10] it was “Tde”; in the test on MCF7 [12], “Dose-dependent effect”; in the test on MCF7 [14] it was 37.7%. The figures for the “fold change (FC)” value in the test on MCF7 [9] and in the test with MDA-MB-231 [16] were 2 and “>=2”, respectively. Further, the Ratio in the test on MCF7 [13] is 10.2.
